In ChEMBL document CHEMBL5260840 (J Med Chem, 2019) one finds Activity and IC50 data, which are given here for 30 compounds.

In general, IC50 refers to the concentration needed to halve the response being measured.

Assay [1] concerns the target T1, von Hippel-Lindau disease tumor suppressor/Bromodomain-containing protein 7 (Homo sapiens) (UniProt Q9NPI1+P40337). The assay can be described thus: PROTAC activity at VHL/BRD7 in human Ri-1 cells assessed as remaining BRD7 protein level at 1 uM incubated for 2 hrs by Western blot analysis relative to control. The class given is cell-based. For orientation: Immunoblotting shows a protein as a band on a membrane.

Assay [2] deals with T2, von Hippel-Lindau disease tumor suppressor/Bromodomain-containing protein 9 (Homo sapiens) (UniProt Q9H8M2+P40337). Kind of assay: PROTAC activity at VHL/BRD9 in human Ri-1 cells assessed as remaining BRD9 protein level at 1 uM incubated for 2 hrs by Western blot analysis relative to control. The class given is cell-based. An outline of the steps:
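Ri-1 cells exposed to compound for the stated time before harvest; BRD9, BRD7 and β-actin measured by Western blot, band intensities quantified and set against DMSO-treated control.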

Assay [3] deals with T1, von Hippel-Lindau disease tumor suppressor/Bromodomain-containing protein 7 (Homo sapiens). Kind of assay: PROTAC activity at VHL/BRD7 in human HeLa cells assessed as remaining BRD7 protein level at 1 uM incubated for 4 hrs by Western blot analysis relative to control. The format is cell-based.
The next assay concerns A204. The assay can be described thus: Antiproliferative activity against human A204 cells assessed as inhibition of cell growth incubated for 7 days by CellTiterGlo assay. As to conditions: A204, 168 h. The class given is functional, cell-based.
A further assay concerns EOL1. The assay can be described thus: Antiproliferative activity against human EOL1 cells assessed as inhibition of cell growth incubated for 7 days by CellTiterGlo assay. The class given is functional, cell-based. As to conditions: EOL1, 168 h. On the technique in general: Cellular ATP, detected with luciferase, serves as a proxy for viable cell number.
Assay [4] has as its target T1, von Hippel-Lindau disease tumor suppressor/Bromodomain-containing protein 7 (Homo sapiens). Kind of assay: PROTAC activity at VHL/BRD7 in human HeLa cells assessed as remaining BRD7 protein level at 1 uM incubated for 16 hrs by Western blot analysis relative to control. The format is cell-based.
Assay [5] addresses T2, von Hippel-Lindau disease tumor suppressor/Bromodomain-containing protein 9 (Homo sapiens). The assay can be described thus: PROTAC activity at VHL/BRD9 in human HeLa cells assessed as remaining BRD9 protein level at 1 uM incubated for 16 hrs by Western blot analysis relative to control. The class given is cell-based. Put shortly: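 HeLa cells treated with compound for the stated time before harvest; BRD9, BRD7 and β-actin detected by Western blot with β-actin loading control; band intensities quantified.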

T1 sequence (P40337 whole entry, looked up): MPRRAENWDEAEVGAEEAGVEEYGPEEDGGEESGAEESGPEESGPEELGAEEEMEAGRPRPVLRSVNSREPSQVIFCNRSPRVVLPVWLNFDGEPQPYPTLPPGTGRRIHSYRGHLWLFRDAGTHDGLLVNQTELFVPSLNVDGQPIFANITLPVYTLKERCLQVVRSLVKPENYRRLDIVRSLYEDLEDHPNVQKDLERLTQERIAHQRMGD
T1 sequence (Q9NPI1 whole entry, looked up): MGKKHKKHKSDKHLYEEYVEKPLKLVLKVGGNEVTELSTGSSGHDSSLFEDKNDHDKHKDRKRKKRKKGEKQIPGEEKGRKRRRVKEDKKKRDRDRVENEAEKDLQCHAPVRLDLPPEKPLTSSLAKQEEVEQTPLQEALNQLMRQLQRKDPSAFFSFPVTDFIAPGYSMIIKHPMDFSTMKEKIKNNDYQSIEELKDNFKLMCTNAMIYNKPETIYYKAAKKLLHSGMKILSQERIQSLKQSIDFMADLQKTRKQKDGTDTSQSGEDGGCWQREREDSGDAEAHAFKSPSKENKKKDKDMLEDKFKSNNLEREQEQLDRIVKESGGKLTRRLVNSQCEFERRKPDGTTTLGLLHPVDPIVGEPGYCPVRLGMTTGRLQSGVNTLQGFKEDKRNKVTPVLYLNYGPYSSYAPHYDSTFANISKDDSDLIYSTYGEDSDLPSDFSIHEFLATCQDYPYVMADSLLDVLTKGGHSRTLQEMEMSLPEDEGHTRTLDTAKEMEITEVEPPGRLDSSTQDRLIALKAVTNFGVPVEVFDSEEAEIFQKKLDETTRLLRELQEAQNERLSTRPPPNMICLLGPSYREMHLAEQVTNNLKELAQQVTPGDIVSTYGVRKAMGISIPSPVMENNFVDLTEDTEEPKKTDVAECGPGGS
T2 sequence (P40337 whole entry, looked up): as the sequence (P40337 whole entry, looked up) above
T2 sequence (Q9H8M2 whole entry, looked up): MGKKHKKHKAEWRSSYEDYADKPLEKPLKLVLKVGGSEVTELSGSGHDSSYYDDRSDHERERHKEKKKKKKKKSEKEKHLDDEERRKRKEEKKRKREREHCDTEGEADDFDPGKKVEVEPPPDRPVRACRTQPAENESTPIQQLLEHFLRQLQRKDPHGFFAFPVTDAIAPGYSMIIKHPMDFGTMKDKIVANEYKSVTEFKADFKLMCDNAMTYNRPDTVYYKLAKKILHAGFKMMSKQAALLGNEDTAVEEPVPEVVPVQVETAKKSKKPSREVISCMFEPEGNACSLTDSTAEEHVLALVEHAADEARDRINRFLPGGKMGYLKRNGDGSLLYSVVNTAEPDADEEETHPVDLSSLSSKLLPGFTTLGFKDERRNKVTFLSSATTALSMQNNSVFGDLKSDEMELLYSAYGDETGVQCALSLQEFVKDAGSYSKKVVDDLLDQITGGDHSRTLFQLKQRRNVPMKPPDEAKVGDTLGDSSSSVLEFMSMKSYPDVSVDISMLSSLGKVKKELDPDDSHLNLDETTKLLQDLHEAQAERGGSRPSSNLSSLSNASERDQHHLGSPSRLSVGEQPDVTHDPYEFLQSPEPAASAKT

For `COc1cc(-c2cn(C)c(=O)c3cnccc23)c(OC)cc1CN1CC(NC(=O)CCCCOCCOc2cc(-c3scnc3C)ccc2CNC(=O)[C@@H]2C[C@@H](O)CN2C(=O)[C@@H](NC(=O)C2(F)CC2)C(C)(C)C)C1`, the results for the Activity in assay [1], in assay [2] and in assay [3] were 97%, 94% and 250%, respectively.

Regarding `COc1cc(-c2cn(C)c(=O)c3cnccc23)c(OC)cc1CN(C)C`, the half-maximal inhibitory concentration (IC50) with A204 was 3.55 µM; in the assay with EOL1 it was 0.339 µM.

For `COc1cc(-c2cn(C)c(=O)c3cnccc23)c(OC)cc1CN1CCN(CCCCCOc2cc(-c3scnc3C)ccc2CNC(=O)[C@@H]2C[C@@H](O)CN2C(=O)[C@@H](NC(=O)C2(F)CC2)C(C)(C)C)CC1`, the Activity in assay [1] was 65%; in assay [2], 65%; in assay [3] it was 151%.

With `COc1cc(-c2cn(C)c(=O)c3cnccc23)c(OC)cc1CN1CCN(CCCCCOCCOc2cc(-c3scnc3C)ccc2CNC(=O)[C@@H]2C[C@@H](O)CN2C(=O)[C@@H](NC(=O)C2(F)CC2)C(C)(C)C)CC1`, the Activity in assay [1] is 102%; in assay [2] it was 89%; in assay [3] it was 336%.

On to `COc1cc(-c2cn(C)c(=O)c3cnccc23)c(OC)cc1CN1CCN(CCOCCOc2cc(-c3scnc3C)ccc2CNC(=O)[C@@H]2C[C@@H](O)CN2C(=O)[C@@H](NC(=O)C2(F)CC2)C(C)(C)C)CC1`, for which the Activity stood at 98% in assay [1], 94% in assay [2] and 3% in assay [3].

On to `COc1cc(-c2cn(C)c(=O)c3cnccc23)cc(OC)c1CN1CCN(CCOCCOCCOCCOCCOCC(=O)N[C@H](C(=O)N2C[C@H](O)C[C@H]2C(=O)NCc2ccc(-c3scnc3C)cc2)C(C)(C)C)CC1`, for which the Activity in assay [4] amounted to 54%; in assay [3], 104%; in assay [5] it was 112%.

For `COc1cc(-c2cn(C)c(=O)c3cnccc23)cc(OC)c1CN1CCN(CCOCCOCCOCCOCCOc2cc(-c3scnc3C)ccc2CNC(=O)[C@@H]2C[C@@H](O)CN2C(=O)[C@@H](NC(=O)C2(F)CC2)C(C)(C)C)CC1`, the Activity in assay [4] was found to be 163%; in assay [3] it was 110%; in assay [5], 97%.

Regarding `COc1cc(-c2cn(C)c(=O)c3cnccc23)cc(OC)c1CN1CC(NC(=O)CCCCOc2cc(-c3scnc3C)ccc2CNC(=O)[C@@H]2C[C@@H](O)CN2C(=O)[C@@H](NC(=O)C2(F)CC2)C(C)(C)C)C1`, the Activity in assay [1] was determined as 70%; in assay [2], 68%; in assay [3], 25%.

As for `COc1cc(-c2cn(C)c(=O)c3cnccc23)cc(OC)c1CN1CC(NC(=O)CCCCOCCOc2cc(-c3scnc3C)ccc2CNC(=O)[C@@H]2C[C@@H](O)CN2C(=O)[C@@H](NC(=O)C2(F)CC2)C(C)(C)C)C1`, the values for the Activity in assay [1], in assay [2] and in assay [3] were 106%, 92% and 31%, respectively.

Regarding `COc1cc(-c2cn(C)c(=O)c3cnccc23)c(OC)cc1CN1CCN(CCOCCOCCOc2cc(-c3scnc3C)ccc2CNC(=O)[C@@H]2C[C@@H](O)CN2C(=O)[C@@H](NC(=O)C2(F)CC2)C(C)(C)C)CC1`, the Activity in assay [1] came out at 149%; in assay [2], 125%; in assay [3], 126%.

Take `COc1cc(-c2cn(C)c(=O)c3cnccc23)cc(OC)c1CN1CCN(CCOCCOCCOCCOCCOc2cc(-c3scnc3C)ccc2CNC(=O)[C@@H]2C[C@@H](O)CN2C(=O)[C@@H](NC(C)=O)C(C)(C)C)CC1`: the Activity worked out at 98% in assay [4], 109% in assay [3] and 114% in assay [5].

As for `COc1cc(-c2cn(C)c(=O)c3cnccc23)cc(OC)c1CN1CCN(CCOCCOCCOCCOc2cc(-c3scnc3C)ccc2CNC(=O)[C@@H]2C[C@@H](O)CN2C(=O)[C@@H](NC(=O)C2(F)CC2)C(C)(C)C)CC1`, the Activity in assay [1] was found to be 125%; in assay [2], 105%; in assay [3], 182%.

For the compound `COc1cc(-c2cn(C)c(=O)c3cnccc23)cc(OC)c1CN(C)C`, the half-inhibitory concentration (IC50) in the assay on A204 was determined as 0.372 µM; with EOL1, 0.0893 µM. Moreover, in assay [3], the Activity amounted to 90%.

Take `COc1cc(-c2cn(C)c(=O)c3cnccc23)cc(OC)c1CN1CCN(CCOCCOCCOc2cc(-c3scnc3C)ccc2CNC(=O)[C@@H]2C[C@@H](O)CN2C(=O)[C@@H](NC(=O)C2(C#N)CC2)C(C)(C)C)CC1`: the figures for the Activity in assay [4], in assay [3] and in assay [5] were 187%, 88% and 63%, respectively.

Turning to `COc1cccc2c1C(=O)c1c(O)c3c(c(O)c1C2=O)C[C@@](O)(C(=O)CO)C[C@@H]3O[C@H]1C[C@H](N)[C@H](O)[C@H](C)O1` [DOXORUBICIN], the IC50 in the assay on A204 is 0.00648 µM; in the assay with EOL1, 0.00127 µM.

For the compound `COc1cc(-c2cn(C)c(=O)c3cnccc23)c(OC)cc1CN1CC(NC(=O)COCCOCCOCCOc2cc(-c3scnc3C)ccc2CNC(=O)[C@@H]2C[C@@H](O)CN2C(=O)[C@@H](NC(=O)C2(F)CC2)C(C)(C)C)C1`, the Activity in assay [1] came to 85%; in assay [2], 95%; in assay [3], 138%.

Turning to `COc1cc(-c2cn(C)c(=O)c3cnccc23)c(OC)cc1CN1CC(NC(=O)CCCCOc2cc(-c3scnc3C)ccc2CNC(=O)[C@@H]2C[C@@H](O)CN2C(=O)[C@@H](NC(=O)C2(F)CC2)C(C)(C)C)C1`, the Activity in assay [1] stood at 131%; in assay [2] it was 110%; in assay [3], 54%.

As to `COc1cc(-c2cn(C)c(=O)c3cnccc23)cc(OC)c1CN1CCN(CCOCCOCCOc2cc(-c3scnc3C)ccc2CNC(=O)[C@@H]2C[C@@H](O)CN2C(=O)[C@@H](NC(C)=O)C(C)(C)C)CC1`, the Activity in assay [4] came out at 107%; in assay [3], 95%; in assay [5] it was 156%.

Turning to `COc1cc(-c2cn(C)c(=O)c3cnccc23)cc(OC)c1CN1CCN(C(=O)COCCOCCOCN[C@H](C(=O)N2C[C@H](O)C[C@H]2C(=O)NCc2ccc(-c3scnc3C)cc2)C(C)(C)C)CC1`, the Activity in assay [4] worked out at 113%; in assay [5], 73%.

Take `COc1cc(-c2cn(C)c(=O)c3cnccc23)cc(OC)c1CN1CC(NC(=O)COCCOc2cc(-c3scnc3C)ccc2CNC(=O)[C@@H]2C[C@@H](O)CN2C(=O)[C@@H](NC(=O)C2(F)CC2)C(C)(C)C)C1`: the Activity came to 125% in assay [1], 109% in assay [2] and 29% in assay [3].

Regarding `COc1cc(-c2cn(C)c(=O)c3cnccc23)cc(OC)c1CN1CCN(CCCCCOCCOCC(=O)N[C@H](C(=O)N2C[C@H](O)C[C@H]2C(=O)NCc2ccc(-c3scnc3C)cc2)C(C)(C)C)CC1`, the Activity stood at 80% in assay [4], 106% in assay [3] and 61% in assay [5].

As for `COc1cc(-c2cn(C)c(=O)c3cnccc23)c(OC)cc1CN1CCN(CCOCCOCCOCCOc2cc(-c3scnc3C)ccc2CNC(=O)[C@@H]2C[C@@H](O)CN2C(=O)[C@@H](NC(=O)C2(F)CC2)C(C)(C)C)CC1`, the Activity in assay [1] came to 134%; in assay [2], 127%; in assay [3], 206%.

Take `COc1cc(-c2cn(C)c(=O)c3cnccc23)cc(OC)c1CN1CCN(CCOCCOCCOCC(=O)N[C@H](C(=O)N2C[C@H](O)C[C@H]2C(=O)NCc2ccc(-c3scnc3C)cc2)C(C)(C)C)CC1`: the Activity came out at 106% in assay [4], 107% in assay [3] and 95% in assay [5].

As to `COc1cc(-c2cn(C)c(=O)c3cnccc23)c(OC)cc1CN1CC(NC(=O)COCCOCCOc2cc(-c3scnc3C)ccc2CNC(=O)[C@@H]2C[C@@H](O)CN2C(=O)[C@@H](NC(=O)C2(F)CC2)C(C)(C)C)C1`, the Activity was determined as 120% in assay [1], 103% in assay [2] and 280% in assay [3].

As to `COc1cc(-c2cn(C)c(=O)c3cnccc23)cc(OC)c1CN1CCN(CCCCCOCCOc2cc(-c3scnc3C)ccc2CNC(=O)[C@@H]2C[C@@H](O)CN2C(=O)[C@@H](NC(=O)C2(F)CC2)C(C)(C)C)CC1`, the values for the Activity in assay [1], in assay [2] and in assay [3] were 83%, 69% and 98%, respectively.

Take `COc1cc(-c2cn(C)c(=O)c3cnccc23)cc(OC)c1CN1CC(NC(=O)COCCOCCOc2cc(-c3scnc3C)ccc2CNC(=O)[C@@H]2C[C@@H](O)CN2C(=O)[C@@H](NC(=O)C2(F)CC2)C(C)(C)C)C1`: the Activity in assay [1] was 92%; in assay [2] it was 95%; in assay [3], 53%.

For `COc1cc(-c2cn(C)c(=O)c3cnccc23)cc(OC)c1CN(C)CC(=O)NCCOCCOCCNc1cccc2c1C(=O)N(C1CCC(=O)NC1=O)C2=O` (stereo unspecified), the IC50 with A204 was 0.0898 µM; with EOL1, 0.00487 µM.

Consider `COc1cc(-c2cn(C)c(=O)c3cnccc23)cc(OC)c1CN1CCN(CCOCCOCCOCCOCCOc2cc(-c3scnc3C)ccc2CNC(=O)[C@@H]2C[C@@H](O)CN2C(=O)[C@@H](NC(=O)C2(C#N)CC2)C(C)(C)C)CC1`, for which the Activity in assay [4] turned out to be 124%; in assay [3], 89%; in assay [5], 98%.

In the case of `COc1cc(-c2cn(C)c(=O)c3cnccc23)c(OC)cc1CN1CC(NC(=O)COCCOc2cc(-c3scnc3C)ccc2CNC(=O)[C@@H]2C[C@@H](O)CN2C(=O)[C@@H](NC(=O)C2(F)CC2)C(C)(C)C)C1`, the results for the Activity in assay [1], in assay [2] and in assay [3] were 112%, 99% and 158%, respectively.

Take `COc1cc(-c2cn(C)c(=O)c3cnccc23)cc(OC)c1CN1CC(NC(=O)COCCOCCOCCOc2cc(-c3scnc3C)ccc2CNC(=O)[C@@H]2C[C@@H](O)CN2C(=O)[C@@H](NC(=O)C2(F)CC2)C(C)(C)C)C1`: the Activity in assay [1] came to 98%; in assay [2], 89%; in assay [3] it was 103%.
